Source: the RNAGym collection of RNA variant scans (doi:10.1126/science.aae0568)
This sample holds only a part of the variants without activity.

B1: tRNA (parent)
chain: GUUCCGUUGGCGUAAUGGUAACGCGUCUCCCUCCUAAGGAGAAGACUGCGGGUUCGAGUCCCGUACGGAACG

Variants of: B1
Experiment: yeast fitness relative to wild type (ratio to wild type); higher = fitter; tRNA-Arg(CCU), competitive growth, 37 C, YPD
In short: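 A pool of Saccharomyces cerevisiae strains, each with a tRNA-Arg(CCU) gene variant at the native genomic locus, was competed in YPD at 37°C for 24 hours across six parallel replicates. The variants had been chemically synthesised at a 3% per-site mutation rate over 69 sites, and gene amplicons before and after competition were read by 100-nucleotide paired-end sequencing. Darwinian fitness relative to wild type rested on changes in genotype frequencies. Genotypes required ≥ 100 starting reads, and estimates < 0.5 were set to 0.5.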

| Variant | yeast fitness |
| --- | --- |
| C11U A42G C46G G56C A65C | ≤ 0.5 |
| C11U A36U G48C U54C | ≤ 0.5 |
| C11U A15U A57G A69C | ≤ 0.5 |
| C11U A14G U19A | 0.658 |
| C11U A45U A69C | 0.874 |
| C11U A45U A69U | 0.915 |
| C11G U19A G25A C49U | ≤ 0.5 |
| C11U A14U C27U A36U A43G C46U A65U | ≤ 0.5 |
| C11U C22G C29G G41A U54A | ≤ 0.5 |
| C11U C22G A65G | 0.731 |
| C11U A21C A42G C61U | ≤ 0.5 |
| C11U A20U G39C U54G | ≤ 0.5 |
| C11U A21C | 0.714 |
| C11G U19A C22G U59A | ≤ 0.5 |
| C11G U64A | 0.623 |
| C11G U64C | 0.567 |
| C11U A15C A40U | 0.543 |
| C11U C22G C29G G41A U54A U64G | ≤ 0.5 |
| C11U A15C C27A G39C G48A | 0.546 |
| C11U A37C A45C | 0.576 |
| C11U A20U G44A C46A G52A C66U | ≤ 0.5 |
| C11U A14C C29U C30G A40G C49A | ≤ 0.5 |
| C11U A15C A65C A70U | ≤ 0.5 |
| C11U A21C G67A | 0.597 |

| Variant | yeast fitness |
| --- | --- |
| C11U A57G | 0.816 |
| C11U A57C | 0.622 |
| C11U A14U C34U A57G | ≤ 0.5 |
| C11U A14G C31A C55U G68A | ≤ 0.5 |
| C11U A43C G56A | 0.692 |
| C11U A15C A21G C24G U28A | ≤ 0.5 |
| C11G U28A A70U | ≤ 0.5 |
| C11U A21C A42G A69C A70G | 0.563 |
| C11G U28A C66U A70U | ≤ 0.5 |
| C11U C24A C34U A37U G39C A40U G52A C55G | ≤ 0.5 |
| C11G U35C C46U C61U | ≤ 0.5 |
| C11U A15G C46A A57G | 0.629 |
| C11U A21C C22A C66A | ≤ 0.5 |
| C11U A65U A70G | 0.696 |
| C11U A20G U47G G58A | ≤ 0.5 |
| C11G U28C C34U G44C G50C U53C | ≤ 0.5 |
| C11U A45C C62G A65C | ≤ 0.5 |
| C11U C22G A42G U59C | ≤ 0.5 |
| C11U A20C C29G G56C G58A | 0.693 |
| C11U A15G G58C | 0.725 |
| C11U A14U C24G G44A C49U | ≤ 0.5 |
| C11U A15C C29U A37G G63A | ≤ 0.5 |
| C11G U19C G58C | ≤ 0.5 |
| C11U A21U U54A A70G | ≤ 0.5 |

| Variant | yeast fitness |
| --- | --- |
| C11G U28A G39A G48A G67C | ≤ 0.5 |
| C11U A15U U35G G44C A69G | 0.774 |
| C11U A20U G38A G51A U54A | 0.527 |
| C11U A42U A43G C61A | ≤ 0.5 |
| C11G U28A G39A G48A C61G C66G | 0.561 |
| C11U C22U A40C | 0.558 |
| C11U C24G C29U G50A G58C G63A C66U | ≤ 0.5 |
| C11U A65U C66A | ≤ 0.5 |
| C11U A21U C61A A70U | ≤ 0.5 |
| C11G U53C | 0.584 |
| C11U A21G C29U C55G | ≤ 0.5 |
| C11G U53A C55U G56C | ≤ 0.5 |
| C11U A14U C34U | ≤ 0.5 |
| C11U A15G U32A | ≤ 0.5 |
| C11U A15G A21G C34U G44A C61A A70C | ≤ 0.5 |
| C11U C22U | 0.855 |
| C11U C22G | 0.875 |
| C11U C24U C34G U64A | ≤ 0.5 |
| C11G U32A G68A | 0.746 |
| C11U A42C A65G | 0.658 |
| C11U A36U A37C A42U G63C | ≤ 0.5 |
| C11U A15C C27A G68A | ≤ 0.5 |
| C11U C22G C33U | ≤ 0.5 |
| C11U A20U C30A G38A G51A U54A | ≤ 0.5 |

| Variant | yeast fitness |
| --- | --- |
| C11U A15G | 1.01 |
| C11U A36G A43C | 0.546 |
| C11U A14C G68A | 0.624 |
| C11U A40U G50C G58C U59A | 0.564 |
| C11U A69U | 0.949 |
| C11U A43U A45C G67C | ≤ 0.5 |
| C11U A21G C55U | 0.593 |
| C11U A45G | 0.96 |
| C11U A14C C22U A43C | ≤ 0.5 |
| C11G U28A | ≤ 0.5 |
| C11G U32G A57C C62U | 0.643 |
| C11U C22G A37C A42G G44A | ≤ 0.5 |
| C11U A20U C22A U53G | ≤ 0.5 |
| C11U A36G U53C | 0.538 |
| C11U A20U C29G U47G G63A A70U | ≤ 0.5 |
| C11U C22U A57U | 0.512 |
| C11U A65U A69C | 0.588 |
| C11U A20U C22A | ≤ 0.5 |
| C11U A57G U59C G67A | ≤ 0.5 |
| C11U A37C U47C | 0.706 |
| C11U C24G | 0.614 |
| C11U A15G A69U | 0.765 |
| C11G U59A C61A | ≤ 0.5 |
| C11U A65U G68C | 0.592 |

| Variant | yeast fitness |
| --- | --- |
| C11U A45U A70C | 1.06 |
| C11U C22G A36G A65U | 0.554 |
| C11U A14G C24G C27U G41A A42C C66U | ≤ 0.5 |
| C11G U32G A45G C49U A70U | ≤ 0.5 |
| C11U C24G C62G | ≤ 0.5 |
| C11U A14U U16C G25C C27U C61G | ≤ 0.5 |
| C11U C22G A69C | 0.653 |
| C11U A36C C61U | ≤ 0.5 |
| C11G U32G A69C A70U | ≤ 0.5 |
| C11U A15G C27G C60U C62G C66G | ≤ 0.5 |
| C11U A43C C62U | 0.692 |
| C11U C22A C29G C33U | 0.519 |
| C11G U47A G67A | 0.548 |
| C11U A37U C49G | ≤ 0.5 |
| C11U A45U C49G A65U | ≤ 0.5 |
| C11U A42C U47C | 0.764 |
| C11U A42G U59C C61U | ≤ 0.5 |
| C11G U32A | ≤ 0.5 |
| C11U C24U A45G C46G C55G | ≤ 0.5 |
| C11U C24U C30U A57C G63C | ≤ 0.5 |
| C11U A14C C27G C46G A65G | 0.52 |
| C11U A43C G44A | 0.741 |
| C11U C22G G58A C61U | 0.608 |
| C11U C24G G63C G67A | 0.568 |

| Variant | yeast fitness |
| --- | --- |
| C11U A42G C60G | ≤ 0.5 |
| C11G U19C C34G C60A G67C | ≤ 0.5 |
| C11U A40C | 0.755 |
| C11U A40U | 0.787 |
| C11U A21U A69G | 0.712 |
| C11U A36C U64A A70C | ≤ 0.5 |
| C11U A42U C60A A65U | 0.553 |
| C11U A21C C27U A42G A69C A70G | ≤ 0.5 |
| C11U A43C G48C U64C | ≤ 0.5 |
| C11U A15C A21G C29U A37G | ≤ 0.5 |
| C11U A45G U59A | 0.526 |
| C11U C22U G44C C62U | ≤ 0.5 |
| C11U A37C | 0.724 |
| C11U A37U | 0.808 |
| C11U A20U G39A G41C C46A G68A | ≤ 0.5 |
| C11U A14U C27U A36U A43G C46U | 0.632 |
| C11U A36G C60G A70C | ≤ 0.5 |
| C11U A69C A70U | 0.814 |
| C11U A14C G17A G23A C29G A42C G56A C62U | ≤ 0.5 |
| C11U C24G A45C C60A G68U | ≤ 0.5 |
| C11U A21C U35A A42U C46G | ≤ 0.5 |
| C11U C22U C55U | 0.681 |
| C11U C22G A70U | 0.722 |
| C11U A21G C24A G52A | ≤ 0.5 |

| Variant | yeast fitness |
| --- | --- |
| C11U C24G C61A | 0.569 |
| C11U A15U C60U G67C | ≤ 0.5 |
| C11U A14C G23A U26C C55U | ≤ 0.5 |
| C11U A21C C27G G39C | 0.544 |
| C11U A20U C60U | ≤ 0.5 |
| C11U A14U G18A C31U C46G U47A A65C | ≤ 0.5 |
| C11U A14G C27G C31U | 0.618 |
| C11U A15G A36U A43U C46G C62A | 0.635 |
| C11U A15G C46A | 0.915 |
| C11U A43U C62A | 0.605 |
| C11U A15G A45G | 0.599 |
| C11U C22G C62U A70C | ≤ 0.5 |
| C11U A15G G18A C31A A36G C61G | 0.513 |
| C11U A37G U54A U59G | ≤ 0.5 |
| C11U A15C G44C C46A | ≤ 0.5 |
| C11U A20U C24U C33G U47A C49U | 0.557 |
| C11U A57C C60U G67C | 0.589 |
| C11U A15G C46A C62G G68A | ≤ 0.5 |
| C11U C22A C24G A36G G39C C55U C66U | ≤ 0.5 |
| C11U A15G G23A C60A C61U G63C C66U | ≤ 0.5 |
| C11U A57C G63A | ≤ 0.5 |
| C11U A15U A65U | ≤ 0.5 |
| C11U C22G A57U | ≤ 0.5 |
